Laboratory results as given in ChEMBL document CHEMBL4251617, “Synthesis and anticancer activity of novel water soluble benzimidazole carbamates” (Eur J Med Chem, 2018).
≈ marks a conversion by molar mass, not a printed value. Calls of active or inactive are those of the source. The calls are words filed in the database; no cut-off is given here.

How the values were obtained:
A549 [1] = assay: Cytotoxicity against human A549 cells assessed as cell viability at 10 uM after 72 hrs by MTT assay relative to control; assay type: functional; settings: A549, 72 h, read-out: Activity
PC-3 [2] = assay: Cytotoxicity against human PC3 cells assessed as cell viability at 10 uM after 72 hrs by MTT assay relative to control; assay type: functional; settings: PC-3, 72 h, read-out: Activity
[3] = Cytotoxicity against human PC3MLN4 cells assessed as cell viability at 10 uM after 72 hrs by MTT assay relative to control; assay type: functional; settings: read-out: Activity
[4] = Cytotoxicity against human PC3MLN4 cells assessed as cell viability at 1 uM after 72 hrs by MTT assay relative to control; assay type: functional; settings: read-out: Activity
PC-3 [5] = assay: Cytotoxicity against human PC3 cells assessed as cell viability at 1 uM after 72 hrs by MTT assay relative to control; assay type: functional; settings: PC-3, 72 h, read-out: Activity
A549 [6] = assay: Cytotoxicity against human A549 cells assessed as cell viability at 1 uM after 72 hrs by MTT assay relative to control; assay type: functional; settings: A549, 72 h, read-out: Activity
PC-3M = assay: Cytotoxicity against human PC3M cells assessed as reduction in cell viability after 48 hrs by cyquant reagent based fluorescence spectrometric assay; assay type: functional
How it was run: (§1)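 3 X 10^5 cells per well seeded overnight, then exposed 48 hr. Cells harvested, washed, frozen at -80 °C overnight, thawed, and CyQuant reagent added with fluorescence read at 485 nm. Survival as % of vehicle-treated cells. EC50 (50% survival reduction) by median-dose effect analysis.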

[7] = Selectivity ratio of EC50 for cytotoxicity against human PC3M cells to EC50 for cytotoxicity against human PC3MLN4 cells; assay type: functional
[8] = Cytotoxicity against human PC3MLN4 cells assessed as reduction in cell viability after 48 hrs by cyquant reagent based fluorescence spectrometric assay; assay type: functional; how it was run: as §1
A549/TR = assay: Cytotoxicity against human A549/TR cells assessed as reduction in cell viability after 72 hrs by MTT assay; assay type: functional, cell-based
How it was run: (§2)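 Cells seeded per well at 5 X 10^3 (PC3MLN4, A549, Calu1, H157, A549-TR), 6 X 10^3 (PC3) or 8 X 10^3 (SKOV3). SKOV3 grown in McCoy's 5A, others in RPMI-1640, 10% FBS. Next day 2X drug added, 3.2 nM-50 µM five-fold dilutions, 72 hr.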

Mus musculus = assay: Toxicity in nude mouse xenografted with human PC3MLN4 cells assessed as reduction in body weight at 30 mg/kg, ip administered every other day 3 times per week for 2 weeks measured 3 times per week during compound dosing relative to control; assay type: organism-based; parameters: scale not given: the % may be the effect or the level left; settings: in vivo, 336 h
How it was run: (§3)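 PC3MLN4 cells (1 X 10^6) in growth factor reduced Matrigel/HBSS injected subcutaneously between the scapulae of athymic nude mice. Dosing began day 13 at tumor volume about 35 mm3. Randomized groups of 4-5 mice got 30 mg/kg IP in 5% DMSO/HBSS, or vehicle alone. Tumor (calipers) and body weight measured on dosing days and 3 days after last dose. Mean ± SEM, t-test.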

Homo sapiens [9] = species: Homo sapiens; assay: Cell cycle arrest in human PC3MLN4 cells assessed as accumulation at G2/M phase at 1 uM after 24 hrs by propidium iodide staining based flow cytometry; assay type: functional
How it was run: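 PC3MLN4 cells seeded 3 X 10^5/well, next day treated 24 hr at 1 µM, nocodazole 1 µM as control. Floating and adherent cells pooled, fixed in cold 70% ethanol 30 min, then PI plus RNase A for 30 min. 15 X 10^3 cells acquired by FACS. G1/S/G2 fractions from Dean-Jett-Fox fit.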

A549 [10] = assay: Cytotoxicity against human A549 cells assessed as reduction in cell viability after 72 hrs by MTT assay; assay type: functional, cell-based; settings: A549, 72 h; how it was run: as §2
Homo sapiens [11] = species: Homo sapiens; assay: Disruption of microtubule dynamics in human PC3MLN4 cells at 1 uM after 48 hrs by immunofluorescence microscopic method; assay type: cell-based
How it was run: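 PC3MLN4 cells on coverslips were treated 48 hr at 1 µM. They were fixed in 4% PFA 15 min and permeabilized in 0.2% Triton X-100 8 min. Blocking was 2% goat serum/2% BSA 1 hr. Anti-α-tubulin 1:200 for 1 hr was followed by Alexa Fluor 488 secondary 1:400 for 45 min, with DAPI 500 nM counterstain and imaging at 100X and 200X.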

SK-OV-3 = assay: Cytotoxicity against human SKOV3 cells assessed as reduction in cell viability after 72 hrs by MTT assay; assay type: functional, cell-based; settings: SK-OV-3, 72 h; how it was run: as §2
[12] = Cytotoxicity against human PC3MLN4 cells assessed as reduction in cell viability after 72 hrs by MTT assay; assay type: functional, cell-based; how it was run: as §2
[13] = Antitumor activity against human PC3MLN4 cells xenografted in nude mouse assessed as reduction in tumor volume at 30 mg/kg, ip administered every other day 3 times per week for 2 weeks; assay type: functional; how it was run: as §3
PC-3 [14] = assay: Cytotoxicity against human PC3 cells assessed as reduction in cell viability after 72 hrs by MTT assay; assay type: functional, cell-based; settings: PC-3, 72 h; how it was run: as §2
NCI-H157 = assay: Cytotoxicity against human NCI-H157 cells assessed as reduction in cell viability after 72 hrs by MTT assay; assay type: functional, cell-based; settings: NCI-H157, 72 h; how it was run: as §2
Calu-1 = assay: Cytotoxicity against human Calu1 cells assessed as reduction in cell viability after 72 hrs by MTT assay; assay type: functional, cell-based; settings: Calu-1, 72 h; how it was run: as §2
Homo sapiens [15] = species: Homo sapiens; assay: Upregulation of Cyclin-B1 protein expression in human PC3MLN4 cells at 1 uM after 24 hrs by Western blot method; assay type: functional, cell-based
How it was run: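 PC3MLN4 cells were treated 24 hr and lysed in 50 mM Tris pH 7.5, 150 mM NaCl, 10 mM NaF, 0.5% NP40 with protease inhibitors. Equal protein (BCA) was run on SDS-PAGE and transferred to nitrocellulose, then blocked in 5% milk/TBST. Blots were probed for cyclin B1 with GAPDH as loading control, using HRP secondary and ECL.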

[16] = Kinetic solubility in pH 7.4 PBS buffer sonicated for 30 mins by HPLC-UV method
physchem = settings: PBS buffer, pH 7.4

SMILES	viability at 10 µM (A549 [1]) [%]	viability at 10 µM (PC-3 [2]) [%]	viability at 10 µM [3] [%]	viability at 1 µM [4] [%]	viability at 1 µM (PC-3 [5]) [%]	viability at 1 µM (A549 [6]) [%]	further results
CCCSc1ccc2[nH]c(NC(=O)OC3COC3)nc2c1	79.2	84.5	83.8	88.3	95.2	73.2	
COC(=O)Nc1nc2cc(Sc3ccccc3)ccc2[nH]1 [FENBENDAZOLE]							EC50 (PC-3M): 2600 nM; Ratio EC50 [7]: 2; EC50 [8]: 910 nM
CC(=O)O[C@H]1C(=O)[C@@]2(C)[C@H]([C@H](OC(=O)c3ccccc3)[C@]3(O)C[C@H](OC(=O)[C@H](O)[C@@H](NC(=O)c4ccccc4)c4ccccc4)C(C)=C1C3(C)C)[C@]1(OC(C)=O)CO[C@@H]1C[C@@H]2O [PACLITAXEL]							EC50 (A549/TR): 10300 nM
COC(=O)Nc1nc2cc(Oc3cccc(N4CCN(C)CC4)n3)ccc2[nH]1	72.6	52.1	74	83	98.1	87.8	
CN(C)CCOC(=O)Nc1nc2cc(Sc3ccccc3)ccc2[nH]1	39.2	35	36.6	98.1	88.9	91.8	
O=C(Nc1nc2cc(C(=O)c3ccccc3)ccc2[nH]1)OC1COC1	62	65.5	66.8	70.6	90.9	68	
COC(=O)Nc1nc2ccc(C(=O)c3ccccc3)cc2[nH]1 [MEBENDAZOLE]							Activity (Mus musculus): 5%
COC(=O)Nc1nc2cc(C(=O)c3ccccc3N(C)C3COC3)ccc2[nH]1	46.8	54.8	38.4	100	101	99	
CCCSc1ccc2[nH]c(NC(=O)OCCCN(C)C)nc2c1	89.9	78.2	88.6	86.7	95.5	83.8	
CN(C)CCCOC(=O)Nc1nc2cc(C(=O)c3ccc(F)cc3)ccc2[nH]1	88.1	86.5	91	87.3	105	85.4	
CCCSc1ccc2[nH]c(NC(=O)OCC3(C)COC3)nc2c1	87.6	79.2	89.7	87.6	87.2	83.1	
COC(=O)Nc1nc2cc(Oc3cccc(N4CCN(C)CC4)c3)ccc2[nH]1	47.5	32.2	33.4	86.3	73.1	77	
COC(=O)Nc1nc2cc(C(=O)c3ccccc3)ccc2[nH]1 [MEBENDAZOLE]	50.8	35.8	24.9	53.9	63.4	61.5	Activity (Homo sapiens [9]): inactive; EC50 (A549 [10]): 900 nM; EC50 (PC-3M): 1210 nM; Activity (Homo sapiens [11]): Active; EC50 (SK-OV-3): 500 nM; EC50 [12]: 500 nM; EC50 (A549/TR): 1700 nM; T/C [13]: 0.31; EC50 (PC-3 [14]): 1100 nM; EC50 (NCI-H157): 3500 nM; EC50 [8]: 700 nM; EC50 (Calu-1): 1100 nM
CCCSc1ccc2[nH]c(NC(=O)OC)nc2c1 [ALBENDAZOLE]							EC50 (PC-3M): 1150 nM; Ratio EC50 [7]: 2; EC50 [8]: 580 nM
CCCSc1ccc2[nH]c(NC(=O)OCCN(C)C)nc2c1	51.8	37.9	42.8	92.7	82.5	75.5	
O=C(Nc1nc2cc(Sc3ccccc3)ccc2[nH]1)OC1COC1	74.8	87.8	79.1	80.2	107	75	
CN(C)CCOC(=O)Nc1nc2cc(C(=O)c3ccc(F)cc3)ccc2[nH]1	80.4	90.9	97.2	84.6	91.2	89.4	
COC(=O)Nc1nc2cc(C(=O)c3cccs3)ccc2[nH]1							Activity (Homo sapiens [15]): Active; Activity (Homo sapiens [11]): Active
COC(=O)Nc1nc2cc(C(=O)c3ccc(F)cc3)ccc2[nH]1 [FLUBENDAZOLE]							EC50 (PC-3M): 1430 nM; Ratio EC50 [7]: 2; EC50 [8]: 670 nM
COC(=O)Nc1nc2cc(C(=O)c3ccc(N(C)C4COC4)cc3)ccc2[nH]1	42.2	33.6	23.2	34.9	44.5	50.2	Activity (Homo sapiens [9]): Active; EC50 (A549 [10]): 1400 nM; Activity (Homo sapiens [15]): Active; Activity (Homo sapiens [11]): Active; Activity (Mus musculus): Non-Toxic; EC50 (SK-OV-3): 1000 nM; EC50 [12]: 900 nM; EC50 (A549/TR): 3800 nM; T/C [13]: 0.36; EC50 (PC-3 [14]): 1600 nM; solubility kinetic at 0.5 h [16]: 253 µM (≈ 96.2 µg/mL); EC50 (NCI-H157): 2400 nM; solubility thermodynamic at 24 h (physchem): 361 µM (≈ 137 µg/mL); EC50 (Calu-1): 1600 nM
CN(C)CCOC(=O)Nc1nc2cc(C(=O)c3ccccc3)ccc2[nH]1	89.6	92.6	98.8	101	97.3	94.4	
